Measurements published in ChEMBL document CHEMBL4373647, “Design, synthesis, and antimicrobial evaluation of 1,4-dihydroindeno[1,2-c]pyrazole tethered carbohydrazide hybrids: exploring their in silico ADMET, ergosterol inhibition and ROS inducing potential” (Medchemcomm, 2019).
Values after ≈ are worked out from the molar mass of the structure shown. Active and inactive are the calls of the source. The calls are words filed in the database; no cut-off is given here.

Assays:
[1] = system: Candida albicans; experiment: Antifungal activity against Candida albicans MTCC 1637 assessed as inhibition of fungal growth incubated for 24 hrs by agar well diffusion method; type: functional; settings: MTCC 1637, 24 h
Procedure, shortened: (§1)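 Candida strains from MTCC, pre-cultured and spread on Mueller Hinton agar. Wells received compound dissolved in 10% DMSO, 125–0.97 µg/mL; miconazole standard over the same range, DMSO negative control. After 24 h at 37 °C, MIC was read as the lowest concentration giving an inhibition zone. Duplicate experiments, means given.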

[2] = system: Candida albicans; experiment: Antifungal activity against Candida albicans MTCC 7315 assessed as inhibition of fungal growth incubated for 24 hrs by agar well diffusion method; type: functional; settings: MTCC 7315, 24 h; procedure, shortened: as §1
[3] = system: Candida albicans; experiment: Antifungal activity against Candida albicans MTCC 3018 assessed as inhibition of fungal growth incubated for 24 hrs by agar well diffusion method; type: functional; settings: MTCC 3018, 24 h; procedure, shortened: as §1
[4] = system: Raoultella planticola; experiment: Antibacterial activity against Klebsiella planticola MTCC 530 assessed as inhibition of bacterial growth incubated for 24 hrs by agar well diffusion method; type: functional; settings: MTCC 530, 24 h
Procedure, shortened: (§2)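 Strains from MTCC; inoculum at 0.5 McFarland spread on Mueller-Hinton agar; 6 mm wells loaded with compound over 125–0.97 µg/mL; ciprofloxacin positive control (same range), DMSO negative control. Plates held 24 h at 37 °C; MIC taken as lowest concentration giving a clear inhibition zone. Triplicate runs, mean MIC reported.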

[5] = system: Candida albicans; experiment: Fungicidal activity against Candida albicans MTCC 3018 assessed as fungal killing incubated for 24 hrs; type: functional; settings: MTCC 3018, 24 h
Procedure, shortened: (§3)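 Compound at 125–0.97 µg/mL in Mueller Hinton broth in microcentrifuge tubes, each Candida strain added, held 24 h at 37 °C. 10 µL of the treated suspension plated on Mueller Hinton agar and incubated a further 24 h at 37 °C. MFC is the lowest concentration that kills the strain. Duplicates, means reported.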

[6] = system: Candida albicans; experiment: Ratio of MFC to MIC against Candida albicans MTCC 227; type: functional
Procedure, shortened: (§4)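 MIC by agar well diffusion: Candida lawns on Mueller-Hinton agar, wells loaded with compound in 10% DMSO (125–0.97 µg/mL), 24 h at 37 °C, lowest concentration giving an inhibition zone. MFC: compound in Mueller-Hinton broth (125–0.97 µg/mL) with yeast, 24 h at 37 °C, 10 µL plated on agar, lowest killing concentration after 24 h. Ratio is MFC/MIC.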

[7] = system: Candida albicans; experiment: Fungicidal activity against Candida albicans MTCC 227 assessed as fungal killing incubated for 24 hrs; type: functional; settings: MTCC 227, 24 h; procedure, shortened: as §3
[8] = system: Staphylococcus aureus; experiment: Ratio of MBC to MIC against Staphylococcus aureus MLS-16 MTCC 2940; type: functional
[9] = system: MRC5; experiment: Cytotoxicity against human MRC5 cells incubated for 48 hrs by MTT assay; type: cell-based; settings: MRC5, 48 h
Procedure, shortened: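 Normal human lung MRC5 cells grown 24 h in 96-well plates, then exposed to a range of compound concentrations for 48 h. MTT (250 µg/mL) added for 2 h, medium replaced by DMSO, absorbance read at 570 nm. Miconazole positive control, DMSO negative control. Triplicates, mean ± S.D.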

[10] = system: Candida albicans; experiment: Ratio of MFC to MIC against Candida albicans MTCC 4748; type: functional; procedure, shortened: as §4
[11] = system: Candida parapsilosis; experiment: Fungicidal activity against Candida parapsilosis MTCC 1744 assessed as fungal killing incubated for 24 hrs; type: functional; settings: Lodderomyces parapsilosis, MTCC 1744, 24 h; procedure, shortened: as §3
[12] = system: Raoultella planticola; experiment: Bactericidal activity against Klebsiella planticola MTCC 530 assessed as bacterial killing incubated for 24 hrs; type: functional; settings: MTCC 530, 24 h
Procedure, shortened: (§5)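 Broth tube assay: compound at 0–125 µg/mL in Mueller Hinton broth, overnight culture added to 0.5 McFarland (1.5 × 10^8 cfu/mL), held 24 h at 37 °C. 10 µL from each tube plated on Mueller Hinton agar. MBC is the lowest concentration that kills the strain. Duplicates, means reported.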

[13] = system: Candida albicans; experiment: Fungicidal activity against Candida albicans MTCC 7315 assessed as fungal killing incubated for 24 hrs; type: functional; settings: MTCC 7315, 24 h; procedure, shortened: as §3
[14] = system: Pichia sporocuriosa; experiment: Fungicidal activity against Issatchenkia hanoiensis MTCC 4755 assessed as fungal killing incubated for 24 hrs; type: functional; settings: MTCC 4755, 24 h; procedure, shortened: as §3
[15] = system: Bacillus subtilis; experiment: Bactericidal activity against Bacillus subtilis MTCC 121 assessed as bacterial killing incubated for 24 hrs; type: functional; settings: MTCC 121, 24 h; procedure, shortened: as §5
[16] = system: Candida albicans; experiment: Antifungal activity against Candida albicans MTCC 183 assessed as inhibition of fungal growth incubated for 24 hrs by agar well diffusion method; type: functional; procedure, shortened: as §1
[17] = system: Micrococcus luteus; experiment: Antibacterial activity against Micrococcus luteus MTCC 2470 assessed as inhibition of bacterial growth incubated for 24 hrs by agar well diffusion method; type: functional; settings: MTCC 2470, 24 h; procedure, shortened: as §2
[18] = system: Candida albicans; experiment: Fungicidal activity against Candida albicans MTCC 1637 assessed as fungal killing incubated for 24 hrs; type: functional; settings: MTCC 1637, 24 h; procedure, shortened: as §3
[19] = system: Staphylococcus aureus; experiment: Antibacterial activity against Staphylococcus aureus MTCC 96 assessed as inhibition of bacterial growth incubated for 24 hrs by agar well diffusion method; type: functional; settings: MTCC 96, 24 h; procedure, shortened: as §2
[20] = system: Nakaseomyces glabratus; experiment: Fungicidal activity against Candida glabrata MTCC 3019 assessed as fungal killing incubated for 24 hrs; type: functional; settings: MTCC 3019, 24 h; procedure, shortened: as §3
[21] = system: Bacillus subtilis; experiment: Ratio of MBC to MIC against Bacillus subtilis MTCC 121; type: functional
[22] = system: Staphylococcus aureus; experiment: Bactericidal activity against Staphylococcus aureus MLS-16 MTCC 2940 assessed as bacterial killing incubated for 24 hrs; type: functional; settings: MLS-16 MTCC 2940, 24 h; procedure, shortened: as §5
[23] = system: Pseudomonas aeruginosa; experiment: Ratio of MBC to MIC for Pseudomonas aeruginosa MTCC 2453; type: functional
[24] = system: Candida albicans; experiment: Ratio of MFC to MIC against Candida albicans MTCC 183; type: functional
[25] = system: Nakaseomyces glabratus; experiment: Ratio of MFC to MIC against Candida glabrata MTCC 3019; type: functional; procedure, shortened: as §4
[26] = system: Candida albicans; experiment: Ratio of MFC to MIC against Candida albicans MTCC 1637; type: functional
[27] = system: Pichia kudriavzevii; experiment: Antifungal activity against Candida krusei MTCC 3020 assessed as inhibition of fungal growth incubated for 24 hrs by agar well diffusion method; type: functional; settings: MTCC 3020, 24 h; procedure, shortened: as §1
[28] = system: Staphylococcus aureus; experiment: Antibacterial activity against Staphylococcus aureus MLS-16 MTCC 2940 assessed as inhibition of bacterial growth incubated for 24 hrs by agar well diffusion method; type: functional; settings: MLS-16 MTCC 2940, 24 h; procedure, shortened: as §2
[29] = system: Staphylococcus aureus; experiment: Ratio of MBC to MIC against Staphylococcus aureus MTCC 96; type: functional
[30] = system: Pichia sporocuriosa; experiment: Ratio of MFC to MIC against Issatchenkia hanoiensis MTCC 4755; type: functional; procedure, shortened: as §4
[31] = system: Candida albicans; experiment: Fungicidal activity against Candida albicans MTCC 4748 assessed as fungal killing incubated for 24 hrs; type: functional; settings: MTCC 4748, 24 h; procedure, shortened: as §3
[32] = system: Escherichia coli; experiment: Antibacterial activity against Escherichia coli MTCC 739 assessed as inhibition of bacterial growth incubated for 24 hrs by agar well diffusion method; type: functional; settings: MTCC 739, 24 h; procedure, shortened: as §2
[33] = system: Candida albicans; experiment: Ratio of MFC to MIC against Candida albicans MTCC 7315; type: functional; procedure, shortened: as §4
[34] = system: Candida albicans; experiment: Fungicidal activity against Candida albicans MTCC 183 assessed as fungal killing incubated for 24 hrs; type: functional; procedure, shortened: as §3
[35] = system: Bacillus subtilis; experiment: Antibacterial activity against Bacillus subtilis MTCC 121 assessed as inhibition of bacterial growth incubated for 24 hrs by agar well diffusion method; type: functional; settings: MTCC 121, 24 h; procedure, shortened: as §2
[36] = system: Candida parapsilosis; experiment: Ratio of MFC to MIC against Candida parapsilosis MTCC 1744; type: functional; procedure, shortened: as §4
[37] = system: Micrococcus luteus; experiment: Ratio of MBC to MIC against Micrococcus luteus MTCC 2470; type: functional

Row | MIC [1] [µg/mL] | MIC [2] [µg/mL] | MIC [3] [µg/mL] | MIC [16] | MIC [17] [µg/mL] | MIC [19] [µg/mL] | Compound | MIC [4] [µg/mL] | MFC [5] [µg/mL] | Ratio [6] | MFC [7] [µg/mL] | Ratio [8] | IC50 [9] [µg/mL] | Ratio [10] | MFC [11] [µg/mL] | MBC [12] [µg/mL] | MFC [13] [µg/mL] | MFC [14] [µg/mL] | MBC [15] [µg/mL] | MFC [18] [µg/mL] | MFC [20] [µg/mL] | other results
1 | 15.6 (≈ 49 µM) | 15.6 (≈ 49 µM) | 7.8 (≈ 24.5 µM) | inactive | 7.8 (≈ 24.5 µM) | 3.9 (≈ 12.3 µM) | O=C(N/N=C/c1ccc(O)cc1)c1n[nH]c2c1Cc1ccccc1-2 | 7.8 (≈ 24.5 µM) | 15.6 (≈ 49 µM) | 2 | 15.6 (≈ 49 µM) | 2 | 35.6 (≈ 112 µM) | 2 | 31.2 (≈ 98 µM) | 15.6 (≈ 49 µM) | 31.2 (≈ 98 µM) | 62.4 (≈ 196 µM) | 15.6 (≈ 49 µM) | 31.2 (≈ 98 µM) | > 62.5 | Ratio [21]: 2; MBC [22]: 7.8 µg/mL (≈ 24.5 µM); Ratio [23]: 2; Ratio [24]: 2; Ratio [25]: 2; Ratio [26]: 2; MIC [27]: 15.6 µg/mL (≈ 49 µM); MIC [28]: 3.9 µg/mL (≈ 12.3 µM); Ratio [29]: 2; Ratio [30]: 2; MFC [31]: > 62.5 µg/mL; MIC [32]: 3.9 µg/mL (≈ 12.3 µM); Ratio [33]: 2; MFC [34]: inactive; MIC [35]: 7.8 µg/mL (≈ 24.5 µM); Ratio [36]: 2; Ratio [37]: 2
2 | 15.6 (≈ 40.4 µM) | 15.6 (≈ 40.4 µM) | 7.8 (≈ 20.2 µM) | inactive | 7.8 (≈ 20.2 µM) | 3.9 (≈ 10.1 µM) | COc1ccc2c(c1)Cc1c(C(=O)N/N=C/c3c(F)cc(F)cc3F)n[nH]c1-2 | 7.8 (≈ 20.2 µM) | 15.6 (≈ 40.4 µM) | 2 | 15.6 (≈ 40.4 µM) | 2 | 37.2 (≈ 96.3 µM) | 2 | 31.2 (≈ 80.8 µM) | 15.6 (≈ 40.4 µM) | 31.2 (≈ 80.8 µM) | 31.2 (≈ 80.8 µM) | 15.6 (≈ 40.4 µM) | 31.2 (≈ 80.8 µM) | 31.2 (≈ 80.8 µM) | Ratio [21]: 2; MBC [22]: 7.8 µg/mL (≈ 20.2 µM); Ratio [23]: 2; Ratio [24]: 2; Ratio [25]: 2; Ratio [26]: 2; MIC [27]: 15.6 µg/mL (≈ 40.4 µM); MIC [28]: 3.9 µg/mL (≈ 10.1 µM); Ratio [29]: 2; Ratio [30]: 2; MFC [31]: 31.2 µg/mL (≈ 80.8 µM); MIC [32]: 3.9 µg/mL (≈ 10.1 µM); Ratio [33]: 2; MFC [34]: inactive; MIC [35]: 7.8 µg/mL (≈ 20.2 µM); Ratio [36]: 2; Ratio [37]: 2
